Assay results taken from ChEMBL document CHEMBL4340532, “Design, synthesis, and biological evaluation of novel 2'-deoxy-2'-fluoro-2'-C-methyl 8-azanebularine derivatives as potent anti-HBV agents” (Bioorg Med Chem Lett, 2019).

Legend:
[1] = tested on: Hepatitis B virus; assay: (§1) Antiviral activity against Hepatitis B virus infected in human HepG2.2.15 cells assessed as inhibition of extracellular HBV DNA replication at 20 uM supplemented with fresh medium containing compound every 3 days for 6 days measured post-last dose by FQ-PCR analysis relative to control; type: functional
How it was run: (§2)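 HepG2.2.15 cultures were treated at 10, 20 or 40 µM for 3, 6 and 9 days. Both intracellular and extracellular HBV DNA levels were then determined and compared with untreated cells.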

[2] = tested on: Hepatitis B virus; assay: (§3) Antiviral activity against Hepatitis B virus infected in human HepG2.2.15 cells assessed as inhibition of extracellular HBV DNA replication at 40 uM supplemented with fresh medium containing compound every 3 days for 9 days measured post-last dose by FQ-PCR analysis relative to control; type: functional; how it was run: as §2
[3] = tested on: Hepatitis B virus; assay: Antiviral activity against Hepatitis B virus infected in human HepG2.2.15 cells assessed as inhibition of extracellular HBV DNA replication at 40 uM measured on day 3 by FQ-PCR analysis relative to control; type: functional; conditions: HepG2.2.15, 72 h; how it was run: as §2
[4] = tested on: HepG2 cells (Homo sapiens); assay: Cytotoxicity against human HepG2 cells at 40 uM supplemented with fresh medium containing compound every 3 days for 9 days measured post-last dose
[5] = tested on: Hepatitis B virus; assay: Antiviral activity against lamivudine-resistant Hepatitis B virus harboring L180M/M204V mutant infected in human HepG2.2.15 cells assessed as inhibition of intracellular HBV DNA replication at 40 uM measured on day 3 by FQ-PCR analysis relative to control; type: functional; conditions: HepG2.2.15, 72 h
How it was run: (§4)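 Lamivudine-resistant cell line transfected with the L180M/M204V mutant, exposed to 10, 20 or 40 µM for 3, 6 or 9 days. Intracellular and extracellular HBV DNA levels measured.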

[6] = tested on: Hepatitis B virus; assay: Antiviral activity against Hepatitis B virus infected in human HepG2.2.15 cells assessed as inhibition of extracellular HBV DNA replication at 20 uM supplemented with fresh medium containing compound every 3 days for 9 days measured post-last dose by FQ-PCR analysis relative to control; type: functional; how it was run: as §2
[7] = tested on: Hepatitis B virus; assay: Antiviral activity against Hepatitis B virus infected in human HepG2.2.15 cells assessed as inhibition of intracellular HBV DNA replication at 20 uM measured on day 3 by FQ-PCR analysis relative to control; type: functional; conditions: HepG2.2.15, 72 h; how it was run: as §2
[8] = tested on: Hepatitis B virus; assay: as §1, with “against lamivudine-resistant” for “against”, “virus harboring L180M/M204V mutant” for “virus”, “40” for “20”; type: functional; how it was run: as §4
[9] = tested on: Hepatitis B virus; assay: Antiviral activity against lamivudine-resistant Hepatitis B virus harboring L180M/M204V mutant infected in human HepG2.2.15 cells assessed as inhibition of extracellular HBV DNA replication at 40 uM measured on day 3 by FQ-PCR analysis relative to control; type: functional; conditions: HepG2.2.15, 72 h; how it was run: as §4
[10] = tested on: Hepatitis B virus; assay: Antiviral activity against lamivudine-resistant Hepatitis B virus harboring L180M/M204V mutant infected in human HepG2.2.15 cells assessed as inhibition of intracellular HBV DNA replication at 10 uM measured on day 3 by FQ-PCR analysis relative to control; type: functional; conditions: HepG2.2.15, 72 h; how it was run: as §4
[11] = Cytotoxicity against human HepG2 cells after 3 days by MTT assay; type: cell-based
How it was run: (§5)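 HepG2 cells were exposed to compound for 3 or 9 days and viability was read by MTT assay. CC50 is the concentration causing 50% cytotoxicity. Results are mean ± SD of three experiments.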

[12] = tested on: Hepatitis B virus; assay: Antiviral activity against Hepatitis B virus infected in human HepG2.2.15 cells assessed as inhibition of extracellular HBV DNA replication at 10 uM measured on day 3 by FQ-PCR analysis relative to control; type: functional; conditions: HepG2.2.15, 72 h; how it was run: as §2
[13] = tested on: Hepatitis B virus; assay: as §3, with “against lamivudine-resistant” for “against”, “virus harboring L180M/M204V mutant” for “virus”, “intracellular” for “extracellular”; type: functional; how it was run: as §4
[14] = tested on: Hepatitis B virus; assay: (§6) Antiviral activity against Hepatitis B virus infected in human HepG2.2.15 cells assessed as inhibition of extracellular HBV DNA replication at 10 uM supplemented with fresh medium containing compound every 3 days for 6 days measured post-last dose by FQ-PCR analysis relative to control; type: functional; how it was run: as §2
[15] = tested on: Hepatitis B virus; assay: Antiviral activity against Hepatitis B virus infected in human HepG2.2.15 cells assessed as inhibition of intracellular HBV DNA replication at 10 uM measured on day 3 by FQ-PCR analysis relative to control; type: functional; conditions: HepG2.2.15, 72 h; how it was run: as §2
[16] = tested on: Hepatitis B virus; assay: as §6, with “against lamivudine-resistant” for “against”, “virus harboring L180M/M204V mutant” for “virus”, “intracellular” for “extracellular”; type: functional; how it was run: as §4
[17] = tested on: Hepatitis B virus; assay: Antiviral activity against Hepatitis B virus infected in human HepG2.2.15 cells assessed as inhibition of intracellular HBV DNA replication at 40 uM measured on day 3 by FQ-PCR analysis relative to control; type: functional; conditions: HepG2.2.15, 72 h; how it was run: as §2
[18] = Cytotoxicity against human HepG2 cells supplemented with fresh medium containing compound every 3 days for 9 days measured post-last dose by MTT assay; type: cell-based; how it was run: as §5
[19] = tested on: Hepatitis B virus; assay: Antiviral activity against Hepatitis B virus infected in human HepG2.2.15 cells assessed as inhibition of extracellular HBV DNA replication at 20 uM measured on day 3 by FQ-PCR analysis relative to control; type: functional; conditions: HepG2.2.15, 72 h; how it was run: as §2
[20] = tested on: Hepatitis B virus; assay: Antiviral activity against Hepatitis B virus infected in human HepG2.2.15 cells assessed as inhibition of intracellular HBV DNA replication at 20 uM supplemented with fresh medium containing compound every 3 days for 9 days measured post-last dose by FQ-PCR analysis relative to control; type: functional; how it was run: as §2
[21] = tested on: Hepatitis B virus; assay: as §6, with “against lamivudine-resistant” for “against”, “virus harboring L180M/M204V mutant” for “virus”; type: functional; how it was run: as §4

In the case of `C[C@@]1(F)[C@H](O)[C@@H](CO)O[C@H]1n1nnc2c(Nc3ccc(Cl)cc3F)ncnc21`, the “inhibition (INH)” value [1] is reported as 42.6%, the “inhibition (INH)” value [2] is reported as 82.5% and the inhibition at 40 µM [3] is reported as 34.7%. For the same molecule, the “inhibition (INH)” value [4] was 7.7%, the inhibition at 40 µM [5] was 31.3% and the “inhibition (INH)” value [6] was 65%. For the same molecule, the inhibition at 20 µM [7] was 28.1%, the “inhibition (INH)” value [8] was 61.1% and the inhibition at 40 µM [9] was 45.2%. It also gave an inhibition at 10 µM [10] of 5%, a CC50 at 72 h [11] of 409 µM and an inhibition at 10 µM [12] of 18.4%. For the same molecule, the “inhibition (INH)” value [13] was 76.4%, the “inhibition (INH)” value [14] was 31.1% and the inhibition at 10 µM [15] was 14%. For the same molecule, the “inhibition (INH)” value [16] was 22.8%, the inhibition at 40 µM [17] was 36.8% and the CC50 at 216 h [18] was 245 µM. For the same molecule, the inhibition at 20 µM [19] was 24.5%, the “inhibition (INH)” value [20] was 67.4% and the “inhibition (INH)” value [21] was 27.4%.
